Test results as given in ChEMBL document CHEMBL3576826, “New Monocyclic, Bicyclic, and Tricyclic Ethynylcyanodienones as Activators of the Keap1/Nrf2/ARE Pathway and Inhibitors of Inducible Nitric Oxide Synthase” (J Med Chem, 2015).

Key:
[1] = molecular target: Kelch-like ECH-associated protein 1/Nuclear factor erythroid 2-related factor 2 (Mus musculus) (UniProt Q60795+Q9Z2X8); experiment: Activation of Keap1/Nrf2/ARE pathway in mouse Hepa-1c1c7 cells assessed as double induction of NQO1 specific activity after 48 hrs by bicinchoninic acid assay; type: cell-based
In short: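 Hepa1c1c7 cells, 10000 per well, grown 24 h, then exposed to increasing concentrations for 48 h. Lysed; protein by BCA assay; NQO1 specific activity measured. CD = concentration doubling NQO1 specific activity, used as inducer potency. Eight replicate wells per concentration; SD 5–10%.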

[2] = molecular target: T1, Nitric oxide synthase, inducible (Mus musculus, UniProt P29477); experiment: Inhibition of iNOS in LPS-stimulated mouse RAW264.7 cells assessed as inhibition of nitric oxide production after 48 hrs by Griess assay; type: cell-based
T1 sequence (P29477 whole entry): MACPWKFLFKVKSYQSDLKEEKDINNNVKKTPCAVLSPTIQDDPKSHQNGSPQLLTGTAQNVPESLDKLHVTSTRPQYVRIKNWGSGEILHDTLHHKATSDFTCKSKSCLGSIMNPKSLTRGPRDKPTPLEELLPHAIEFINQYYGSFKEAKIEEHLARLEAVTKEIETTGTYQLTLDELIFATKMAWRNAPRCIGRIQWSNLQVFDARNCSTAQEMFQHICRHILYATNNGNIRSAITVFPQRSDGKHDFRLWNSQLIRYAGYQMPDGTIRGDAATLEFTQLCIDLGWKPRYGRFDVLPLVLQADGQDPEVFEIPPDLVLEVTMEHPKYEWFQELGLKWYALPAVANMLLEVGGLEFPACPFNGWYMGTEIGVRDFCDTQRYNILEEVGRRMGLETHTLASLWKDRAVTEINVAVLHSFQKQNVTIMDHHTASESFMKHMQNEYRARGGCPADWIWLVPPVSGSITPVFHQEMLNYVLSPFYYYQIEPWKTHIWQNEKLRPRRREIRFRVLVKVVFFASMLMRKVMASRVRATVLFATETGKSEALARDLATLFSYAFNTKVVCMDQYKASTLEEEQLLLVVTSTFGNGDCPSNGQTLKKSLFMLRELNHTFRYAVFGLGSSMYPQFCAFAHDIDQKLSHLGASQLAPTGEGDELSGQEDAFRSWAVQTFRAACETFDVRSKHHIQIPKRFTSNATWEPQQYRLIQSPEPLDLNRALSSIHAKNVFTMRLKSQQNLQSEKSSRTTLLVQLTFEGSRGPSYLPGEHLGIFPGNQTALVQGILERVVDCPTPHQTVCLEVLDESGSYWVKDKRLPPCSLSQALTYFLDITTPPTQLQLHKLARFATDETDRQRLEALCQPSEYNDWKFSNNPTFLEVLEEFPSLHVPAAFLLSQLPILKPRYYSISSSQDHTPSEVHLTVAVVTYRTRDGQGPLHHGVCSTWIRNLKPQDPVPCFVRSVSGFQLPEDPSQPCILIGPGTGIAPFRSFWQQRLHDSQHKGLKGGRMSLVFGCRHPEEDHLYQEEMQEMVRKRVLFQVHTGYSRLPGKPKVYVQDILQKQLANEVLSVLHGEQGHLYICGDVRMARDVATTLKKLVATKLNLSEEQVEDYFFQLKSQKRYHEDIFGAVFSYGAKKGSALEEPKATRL

Chain of Kelch-like ECH-associated protein 1/Nuclear factor erythroid 2-related factor 2 (Mus musculus) (Q60795 whole entry, looked up): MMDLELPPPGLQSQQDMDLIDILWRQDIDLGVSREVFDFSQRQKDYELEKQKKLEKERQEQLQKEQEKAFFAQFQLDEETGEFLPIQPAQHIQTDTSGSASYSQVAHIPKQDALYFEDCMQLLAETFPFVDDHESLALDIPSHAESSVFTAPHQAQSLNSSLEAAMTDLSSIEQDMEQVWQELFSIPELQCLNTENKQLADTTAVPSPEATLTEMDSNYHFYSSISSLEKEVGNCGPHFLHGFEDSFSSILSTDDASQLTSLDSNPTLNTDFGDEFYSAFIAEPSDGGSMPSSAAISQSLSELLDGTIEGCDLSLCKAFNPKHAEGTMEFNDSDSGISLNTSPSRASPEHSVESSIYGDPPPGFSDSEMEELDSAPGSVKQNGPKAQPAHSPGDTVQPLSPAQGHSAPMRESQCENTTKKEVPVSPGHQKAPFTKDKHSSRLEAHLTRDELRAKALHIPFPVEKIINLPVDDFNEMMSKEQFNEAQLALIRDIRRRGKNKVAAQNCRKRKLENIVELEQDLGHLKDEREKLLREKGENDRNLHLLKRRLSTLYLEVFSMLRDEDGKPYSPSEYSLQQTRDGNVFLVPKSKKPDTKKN
Chain of Kelch-like ECH-associated protein 1/Nuclear factor erythroid 2-related factor 2 (Mus musculus) (Q9Z2X8 whole entry, looked up): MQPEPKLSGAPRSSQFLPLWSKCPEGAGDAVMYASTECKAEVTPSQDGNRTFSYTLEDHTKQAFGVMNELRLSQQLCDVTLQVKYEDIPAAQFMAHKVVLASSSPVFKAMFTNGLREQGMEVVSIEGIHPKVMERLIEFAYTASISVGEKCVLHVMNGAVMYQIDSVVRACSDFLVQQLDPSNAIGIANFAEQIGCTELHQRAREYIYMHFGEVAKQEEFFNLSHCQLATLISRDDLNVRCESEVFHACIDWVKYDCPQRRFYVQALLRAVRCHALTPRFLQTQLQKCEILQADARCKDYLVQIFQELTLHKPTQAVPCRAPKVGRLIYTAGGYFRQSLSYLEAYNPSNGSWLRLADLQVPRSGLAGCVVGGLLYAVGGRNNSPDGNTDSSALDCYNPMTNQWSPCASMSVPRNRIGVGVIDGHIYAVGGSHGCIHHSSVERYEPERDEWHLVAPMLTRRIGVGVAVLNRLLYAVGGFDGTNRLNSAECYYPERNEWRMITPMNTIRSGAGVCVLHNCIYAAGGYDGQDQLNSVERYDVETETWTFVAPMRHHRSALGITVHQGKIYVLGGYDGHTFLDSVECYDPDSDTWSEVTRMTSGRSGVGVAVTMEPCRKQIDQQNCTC

Structure (SMILES) | CD [1] [nM] | IC50 ([2]; raw264.7) [nM] | IC50 [2] [nM]
C#CC12C=C(C#N)C(=O)C=C1c1c(C)cccc1CC2 (stereo not drawn) | 1800 | 940 | 
C#CC12C=C(C#N)C(=O)C=C1c1ccccc1C2 (stereo not drawn) | 41 | 380 | 
C#CC12C=C(C#N)C(=O)C=C1c1c(Cl)cccc1C2 (stereo not drawn) | 130 | 800 | 
C#CC1(C#C)C=CC(=O)C(C#N)=C1 | 180 | 210 | 
C#CC1(C)C=C(C#N)C(=O)c2ccccc21 (stereo not drawn) | 220 |  | 
C#CC12C=C(C#N)C(=O)C=C1C(C)(C)CC2 (stereo not drawn) | 100 | 200 | 
CC1(C)CC[C@]2(C(=O)O)CC[C@]3(C)[C@H](C(=O)C=C4[C@@]5(C)C=C(C#N)C(=O)C(C)(C)[C@@H]5CC[C@]43C)[C@@H]2C1 [BARDOXOLONE] | 2.3 | 23 | 
C#C[C@]12C=C(C#N)C(=O)C=C1[C@@]1(C)C=C(C#N)C(=O)C(C)(C)[C@@H]1CC2 (racemic) | 0.9 | 1 | 
C#CC12C=C(C#N)C(=O)C=C1c1ccccc1CC2 (stereo not drawn) | 150 |  | 
C#CC1(CC)C=CC(=O)C(C#N)=C1 (stereo not drawn) | 42 |  | 
C#CC1(C=C)C=CC(=O)C(C#N)=C1 (stereo not drawn) | 20 | 16 | 
C[S+]([O-])CCCCN=C=S (stereo not drawn) [SULFORAPHANE] | 200 |  | 400
C#CC12C=C(C#N)C(=O)C=C1CCC2 (stereo not drawn) | 56 | 160 | 
C#CC12C=C(C#N)C(=O)C=C1c1c(Cl)cccc1CC2 (stereo not drawn) | 900 |  | 
C#CC12C=C(C#N)C(=O)C=C1c1c(Br)cccc1CC2 (stereo not drawn) | 1300 | 650 | 
C#CC1(C)C=CC(=O)C(C#N)=C1 (stereo not drawn) | 21 | 18 | 
